# ChEMBL document CHEMBL1687801, “Pharmacokinetics-pharmacodynamics of a respiratory syncytial virus fusion inhibitor in the cotton rat model” (Antimicrob Agents Chemother, 2010)
# What was measured:
# [1] = tested on: Respiratory syncytial virus; assay: Antiviral activity against respiratory syncytial virus long strain infected in cotton rat assessed as log reduction in epithelial lining fluid viral load at 12.5 mg/kg, sc single dose administered 24 hrs before viral infection by qRT-PCR assay; type: functional; conditions: route subcutaneous
# Outline: (§1)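 Nanocrystal suspension was given as a single s.c. dose to cotton rats (six per cohort). RSV Long (10⁶ PFU) was inoculated intranasally 24 h later. On day 4, BALF from a single 2.5 ml PBS lavage was lysed with DTT and lysis buffer, and RNA was extracted with an internal control. Monoplex real-time RT-PCR was run in duplicate against an eight-point 10-fold RSV RNA standard. Titers were urea-corrected to ELF; reduction was taken versus untreated controls.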
# [2] = tested on: Plasma; assay: Drug level in cotton rat plasma at 12.5 - 200 mg/kg, sc administered as single dose measured after 24 hrs; type: ADME, organism-based; design: dose 200 mg/kg, route subcutaneous; conditions: in vivo
# [3] = tested on: Lung; assay: AUC (0 to 24 hrs) in Sprague-Dawley rat lung tissue at 10 mg/kg, iv administered as single bolus dose; type: ADME, organism-based; design: time < 24 hr, dose 10 mg/kg, route intravenous; conditions: in vivo
# [4] = AUC (0 to 24 hrs) in Sprague-Dawley rat bronchoalveolar lavage fluid at 10 mg/kg, iv administered as single bolus dose; type: ADME, organism-based, Lung; design: time < 24 hr, dose 10 mg/kg, route intravenous; conditions: in vivo
# [5] = Clearance in Sprague-Dawley rat plasma at 10 mg/kg, iv administered as single bolus dose; type: ADME, organism-based; design: dose 10 mg/kg, route intravenous
# [6] = Volume of distribution at steady state in Sprague-Dawley rat plasma at 10 mg/kg, iv administered as single bolus dose; type: ADME, organism-based; design: dose 10 mg/kg, route intravenous; conditions: read-out: Vdss
# [7] = Ratio of AUC (0 to 24 hrs) in Sprague-Dawley rat lung tissue to plasma; type: ADME
# [8] = Drug level in Sprague-Dawley rat plasma at 10 mg/kg, iv administered as single bolus dose measured after 3 hrs; type: ADME, organism-based; design: dose 10 mg/kg, route intravenous; conditions: read-out: Drug uptake
# [9] = Drug level in Sprague-Dawley rat lung tissue at 10 mg/kg, iv administered as single bolus dose measured after 3 hrs; type: ADME, organism-based; design: dose 10 mg/kg, route intravenous; conditions: read-out: Drug uptake
# [10] = Drug level in Sprague-Dawley rat bronchoalveolar lavage fluid at 10 mg/kg, iv administered as single bolus dose measured after 3 hrs; type: ADME, organism-based, Lung; design: dose 10 mg/kg, route intravenous; conditions: read-out: Drug uptake
# [11] = Drug level in cotton rat epithelial lining fluid at 10 mg/kg, iv administered as single bolus dose measured after 3 hrs; type: ADME, organism-based; design: dose 10 mg/kg, route intravenous; conditions: read-out: Drug uptake
# [12] = Drug level in cotton rat bronchoalveolar lavage fluid at 10 mg/kg, iv administered as single bolus dose measured after 3 hrs; type: ADME, organism-based, Lung; design: dose 10 mg/kg, route intravenous; conditions: read-out: Drug uptake
# [13] = tested on: Respiratory syncytial virus; assay: Antiviral activity against respiratory syncytial virus long strain infected in cotton rat assessed as log reduction in epithelial lining fluid viral load at 25 mg/kg, sc single dose administered 24 hrs before viral infection by qRT-PCR assay; type: functional; conditions: route subcutaneous; outline: as §1
# [14] = tested on: Respiratory syncytial virus; assay: Antiviral activity against respiratory syncytial virus long strain infected in cotton rat assessed as log reduction in epithelial lining fluid viral load at 50 mg/kg, sc single dose administered 24 hrs before viral infection by qRT-PCR assay; type: functional; conditions: route subcutaneous; outline: as §1
# [15] = tested on: Respiratory syncytial virus; assay: Antiviral activity against respiratory syncytial virus long strain infected in cotton rat assessed as log reduction in epithelial lining fluid viral load at 100 mg/kg, sc single dose administered 24 hrs before viral infection by qRT-PCR assay; type: functional; conditions: route subcutaneous; outline: as §1
# [16] = tested on: Respiratory syncytial virus; assay: Antiviral activity against respiratory syncytial virus long strain infected in cotton rat assessed as log reduction in epithelial lining fluid viral load at 200 mg/kg, sc single dose administered 24 hrs before viral infection by qRT-PCR assay; type: functional; conditions: route subcutaneous; outline: as §1
# [17] = tested on: Respiratory syncytial virus; assay: Antiviral activity against respiratory syncytial virus long strain infected in cotton rat assessed as log reduction in epithelial lining fluid viral load at 12.5 mg/kg, sc single dose administered 24 hrs before viral infection by plaque assay; type: functional; conditions: route subcutaneous
# Outline: (§2)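 Cotton rats (60–100 g, six per dose cohort) received one s.c. dose of an aqueous slow-release nanocrystal suspension. At 24 h they were anesthetized with isoflurane and given 10⁶ PFU RSV Long intranasally in 0.1 ml. On day 4 lungs were lavaged once with 2.5 ml PBS. BALF supernatant was plaque-titrated on Vero cells (7 days, 37°C, methylene blue). Titers were urea-corrected to ELF; log reduction was taken versus untreated infected controls.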
# [18] = tested on: Respiratory syncytial virus; assay: Antiviral activity against respiratory syncytial virus long strain infected in cotton rat assessed as log reduction in epithelial lining fluid viral load at 25 mg/kg, sc single dose administered 24 hrs before viral infection by plaque assay; type: functional; conditions: route subcutaneous; outline: as §2
# [19] = tested on: Respiratory syncytial virus; assay: Antiviral activity against respiratory syncytial virus long strain infected in cotton rat assessed as log reduction in epithelial lining fluid viral load at 50 mg/kg, sc single dose administered 24 hrs before viral infection by plaque assay; type: functional; conditions: route subcutaneous; outline: as §2
# [20] = tested on: Respiratory syncytial virus; assay: Antiviral activity against respiratory syncytial virus long strain infected in cotton rat assessed as log reduction in epithelial lining fluid viral load at 100 mg/kg, sc single dose administered 24 hrs before viral infection by plaque assay; type: functional; conditions: route subcutaneous; outline: as §2
# [21] = tested on: Respiratory syncytial virus; assay: Antiviral activity against respiratory syncytial virus long strain infected in cotton rat assessed as log reduction in epithelial lining fluid viral load at 200 mg/kg, sc single dose administered 24 hrs before viral infection by plaque assay; type: functional; conditions: route subcutaneous; outline: as §2
# [22] = tested on: Respiratory syncytial virus; assay: Antiviral activity against respiratory syncytial virus long strain infected in cotton rat assessed as maximum reduction in epithelial lining fluid viral load at 200 ng/ml plasma concentration; type: functional; design: scale not given: the % may be the effect or the level left
# Outline: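 Plasma was drawn at 24 h after single s.c. nanocrystal doses (12.5–200 mg/kg) to cotton rats, just before intranasal RSV inoculation, and assayed by LC-MS/MS. Individual day-4 plaque-assay ELF titer reductions were plotted against this plasma concentration and fitted to a simple E_max model, E = (E_max × C24h)/(C24h + EC50).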
# [23] = AUC (0 to 24 hrs) in Sprague-Dawley rat plasma at 10 mg/kg, iv administered as single bolus dose; type: ADME, organism-based; design: time < 24 hr, dose 10 mg/kg, route intravenous
# [24] = tested on: Respiratory syncytial virus; assay: microbe, parasite or virus in culture; conditions: human respiratory syncytial virus, long, HeLaM
compound,measurement,setting,value
Cc1ccc(CCCO)c(NCc2ccc3nc(NCCCN4CCOCC4)n(Cc4nc(C)ccc4O)c3c2)c1,log10PFU/ml,[1],0.5
same,Drug uptake,[2],Active
same,AUC,[3],131000 ng·h/mL
same,AUC,[4],170 ng·h/mL
same,clearance,[5],143 mL/min/kg
same,Vd,[6],55 L/kg
same,Kp,[7],122
same,concentration at 3 h,[8],63 ng/mL
same,concentration at 3 h,[9],9400 ng/mL
same,concentration at 3 h,[10],11 ng/mL
same,concentration at 3 h,[11],392 ng/mL
same,concentration at 3 h,[12],23 ng/mL
same,log10PFU/ml,[13],0.6
same,log10PFU/ml,[14],1.1
same,log10PFU/ml,[15],1.7
same,log10PFU/ml,[16],2.2
same,log10PFU/ml,[17],0.2
same,log10PFU/ml,[18],0.3
same,log10PFU/ml,[19],0.4
same,log10PFU/ml,[20],0.8
same,log10PFU/ml,[21],1.2
same,Activity,[22],50%
same,AUC(0-t) at 24 h,[23],1100 ng·h/mL
same,EC50,[24],0.07 ng/mL
